From ChEMBL document CHEMBL1156834, “Syntheses and biological activities of KRN7000 analogues having aromatic residues in the acyl and backbone chains with varying stereochemistry” (Bioorg Med Chem Lett, 2010)
Activity calls are given as the source filed them. No cut-off for these calls is given here.

Experiments:
Type in all cases: cell-based
[1] = target: T1, Antigen-presenting glycoprotein CD1d (Homo sapiens) (UniProt P15813); assay: Induction of CD1D-mediated IL-13 production in human iNKT cells expressing CD4 at 400 nM after 18 hrs by ELISA
T1 sequence (whole entry): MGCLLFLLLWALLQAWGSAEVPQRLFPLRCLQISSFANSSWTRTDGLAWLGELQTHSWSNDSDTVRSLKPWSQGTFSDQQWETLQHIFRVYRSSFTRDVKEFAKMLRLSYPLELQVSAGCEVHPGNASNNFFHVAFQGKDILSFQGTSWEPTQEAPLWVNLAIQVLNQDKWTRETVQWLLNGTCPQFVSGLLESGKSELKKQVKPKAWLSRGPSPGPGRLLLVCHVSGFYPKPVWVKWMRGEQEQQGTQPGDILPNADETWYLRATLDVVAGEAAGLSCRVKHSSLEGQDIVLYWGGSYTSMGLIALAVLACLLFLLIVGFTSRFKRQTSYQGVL
Procedure, shortened: (§1)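 CD4⁺ human iNKT clone HDD11 with CD1d-transfected HeLa cells as APC, in RPMI-1640 plus 10% FBS. 2.5 × 10⁴ HeLa cells were pulsed with glycolipid for 18 h at 37 °C, washed, then given fresh glycolipid-free medium with 2.5 × 10⁴ iNKT cells. Supernatants were taken after a further 18 h at 37 °C, and cytokine was measured by capture ELISA.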

[2] = target: T1, Antigen-presenting glycoprotein CD1d (Homo sapiens); assay: Induction of CD1D-mediated IL-13 production in human iNKT cells expressing CD4 at 25 nM after 18 hrs by ELISA; procedure, shortened: as §1
[3] = target: T1, Antigen-presenting glycoprotein CD1d (Homo sapiens); assay: Induction of CD1D-mediated IL-4 production in human iNKT cells expressing CD4 at 25 nM after 18 hrs by ELISA; procedure, shortened: as §1
[4] = target: T1, Antigen-presenting glycoprotein CD1d (Homo sapiens); assay: Induction of CD1D-mediated IFN-gamma production in human iNKT cells expressing CD4 at 25 nM after 18 hrs by ELISA; procedure, shortened: as §1
[5] = target: T1, Antigen-presenting glycoprotein CD1d (Homo sapiens); assay: Induction of CD1D-mediated IL-13 production in human iNKT cells expressing CD4 at 25 to 400 nM after 18 hrs by ELISA; procedure, shortened: as §1
[6] = target: T1, Antigen-presenting glycoprotein CD1d (Homo sapiens); assay: Induction of CD1D-mediated IL-4 production in human iNKT cells expressing CD4 at 25 to 400 nM after 18 hrs by ELISA; procedure, shortened: as §1
[7] = target: T1, Antigen-presenting glycoprotein CD1d (Homo sapiens); assay: Induction of CD1D-mediated IFN-gamma production in human iNKT cells expressing CD4 at 25 to 400 nM after 18 hrs by ELISA; procedure, shortened: as §1

Row | Activity [1] | Activity [2] | Activity [3] | Activity [4] | Activity [5] | Activity [6] | Activity [7] | SMILES
1 | Active | – | – | – | Active | Active | Active | CCCCCCCCCCCCCCCC[C@H](CO[C@H]1O[C@H](CO)[C@H](O)[C@H](O)[C@H]1O)NC(=O)CCCCCCCCCc1ccccc1
2 | Active | Active | Active | Active | – | – | – | CCCCCCCCCCCCCCCCCCCCCCCCCC(=O)N[C@@H](CO[C@H]1O[C@H](CO)[C@H](O)[C@H](O)[C@H]1O)[C@H](O)[C@@H](O)CCCc1ccccc1
3 | Active | Active | Active | Active | – | – | – | CCCCCCCCCCCCCCC[C@H](O)[C@H](CO[C@H]1O[C@H](CO)[C@H](O)[C@H](O)[C@H]1O)NC(=O)CCCCCCCCCc1ccccc1
4 | Active | Active | Active | Active | – | – | – | CCCCCCCCCCCCCC[C@H](O)[C@H](O)[C@H](CO[C@H]1O[C@H](CO)[C@H](O)[C@H](O)[C@H]1O)NC(=O)CCCCCc1ccccc1
5 | Active | – | – | – | Active | Active | Active | CCCCCCCCCCCCCCCCCCCCCCCCCC(=O)N[C@@H](CO[C@H]1O[C@H](CO)[C@H](O)[C@H](O)[C@H]1O)[C@H](O)[C@H](O)CCCc1ccccc1

The next lines start with the compound.

Row | SMILES | Activity [1] | Activity [2] | Activity [3] | Activity [4] | Activity [5] | Activity [6] | Activity [7]
6 | CCCCCCCCCCCCCCCCCCCCCCCCCC(=O)N[C@@H](CO[C@H]1O[C@H](CO)[C@H](O)[C@H](O)[C@H]1O)[C@@H](O)CCCCCCCCCCCCCCC | Active | Active | Active | Active | – | – | –
7 | CCCCCCCCCCCCCCCCCCCCCCCCCC(=O)N[C@H](CCCCCCCCCCCCCCCC)CO[C@H]1O[C@H](CO)[C@H](O)[C@H](O)[C@H]1O | Active | Active | Active | Active | – | – | –
8 | CCCCCCCCCCCCCCCCCCCCCCCCCC(=O)N[C@@H](CO[C@H]1O[C@H](CO)[C@H](O)[C@H](O)[C@H]1O)[C@H](O)[C@H](O)CCCCCCCCCCCCCC | Active | – | – | – | – | – | –
